Calls of active or inactive are those of the source. No cut-off for these calls is given here.

Data set [1] has as its target T1, Bifunctional epoxide hydrolase 2 (Homo sapiens) (UniProt P34913).
T1 sequence (whole entry): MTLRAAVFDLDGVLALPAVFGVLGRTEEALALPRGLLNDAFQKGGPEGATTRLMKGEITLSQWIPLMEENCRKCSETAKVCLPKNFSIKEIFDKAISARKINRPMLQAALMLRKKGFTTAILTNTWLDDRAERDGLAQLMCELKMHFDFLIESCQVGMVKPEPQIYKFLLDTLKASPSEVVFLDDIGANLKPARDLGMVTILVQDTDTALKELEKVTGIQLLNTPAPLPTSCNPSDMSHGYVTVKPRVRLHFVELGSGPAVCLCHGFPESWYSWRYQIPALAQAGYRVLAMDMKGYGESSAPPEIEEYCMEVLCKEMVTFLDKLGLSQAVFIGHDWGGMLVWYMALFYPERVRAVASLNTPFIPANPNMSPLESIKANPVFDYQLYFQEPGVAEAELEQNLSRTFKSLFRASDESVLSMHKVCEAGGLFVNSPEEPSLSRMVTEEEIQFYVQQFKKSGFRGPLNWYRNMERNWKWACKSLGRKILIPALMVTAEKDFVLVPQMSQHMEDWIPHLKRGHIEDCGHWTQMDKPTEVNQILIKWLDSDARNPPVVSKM
Briefly: Inhibition of sEH in human HuT-78 cells assessed as reduction in Pam3CSK4-stimulated TNFalpha release preincubated for 24 hrs followed by Pam3CSK4 addition measured after 18 hrs by ELISA. Type of data set: cell-based. An outline of the steps: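 HuT-78 cells in RPMI 1640 with 10% heat-inactivated FCS, 2.0 × 10^6 cells/well, exposed to compound (0.1% DMSO) for 24 h; medium then replaced with fresh compound plus Pam3CSK4 20 ng/mL for 18 h; supernatant TNFα measured by ELISA (absorbance 450 nm); each concentration repeated independently at least three times.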
In general terms: An ELISA detects its analyte on a solid surface through an enzyme-linked reagent.

Data set [2] has as its system HepG2. Briefly: Cytotoxicity against human HepG2 cells up to 100 uM after 48 hrs by WST1 assay. As to conditions: hepg2, 48 h. Type of data set: cell-based. In general terms: Tetrazolium dyes change colour on reduction, which living cells bring about.
Data set [3] can be described thus: Half life in C57BL/6JRj mouse at 10 mg/kg, po measured up to 480 mins post dose by LC-MS analysis. It counts as ADME, organism-based. As to conditions: in vivo. An outline of the steps:
(§1)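 Male C57BL/6JRj mice (23−26 g), six dosed once orally at 10 mg/kg in water with 1% HPMC/Tween 80 (99:1), three vehicle. Tail-vein blood (20 μL) at 15, 30, 60, 120, 240 and 480 min, last by retro-orbital puncture. Blood spiked, acetonitrile precipitation with griseofulvin internal standard, LC−MS on phenyl-hexyl column. Noncompartmental PK analysis.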

Data set [4] deals with Retinoic acid receptor RXR-beta (Homo sapiens) (UniProt P28702). Briefly: Transactivation of human GAL4-fused RXRbeta ligand binding domain expressed in […] cells at 10 uM after 12 to 14 hrs by dual-glo luciferase reporter gene assay. It counts as cell-based. The method, boiled down: (§2)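 HEK293T cells in DMEM/10% FCS, Opti-MEM before Lipofectamine LTX transfection with pFR-Luc reporter, pRL-SV40 and pFA-CMV GAL4–LBD plasmid. 5 h later compound in 0.1% DMSO, Opti-MEM, overnight (12−14 h). Dual luciferase; firefly/renilla ×1000 = RLU, fold over DMSO control; triplicates, ≥3 independent repeats.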
Retinoic acid receptor RXR-beta (Homo sapiens), sequence (P28702 whole entry, the tested form may be a part): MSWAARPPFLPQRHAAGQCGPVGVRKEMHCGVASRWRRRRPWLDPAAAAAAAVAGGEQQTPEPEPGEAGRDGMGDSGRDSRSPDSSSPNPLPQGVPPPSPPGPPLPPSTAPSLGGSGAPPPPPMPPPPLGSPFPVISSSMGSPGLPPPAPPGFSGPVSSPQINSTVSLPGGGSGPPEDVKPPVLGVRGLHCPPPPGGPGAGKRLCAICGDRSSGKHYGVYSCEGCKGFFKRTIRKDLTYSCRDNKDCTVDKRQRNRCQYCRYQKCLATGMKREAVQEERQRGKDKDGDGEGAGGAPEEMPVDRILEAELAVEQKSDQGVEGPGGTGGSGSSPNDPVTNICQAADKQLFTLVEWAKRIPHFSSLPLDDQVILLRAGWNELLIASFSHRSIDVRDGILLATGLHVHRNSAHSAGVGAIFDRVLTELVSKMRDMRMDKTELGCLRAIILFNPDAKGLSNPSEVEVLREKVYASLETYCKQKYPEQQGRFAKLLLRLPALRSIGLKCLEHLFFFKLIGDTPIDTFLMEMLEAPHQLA

Data set [5] deals with Retinoic acid receptor gamma (Homo sapiens) (UniProt P13631). The data set can be described thus: Transactivation of human GAL4-fused RARgamma ligand binding domain expressed in […] cells at 10 uM after 12 to 14 hrs by dual-glo luciferase reporter gene assay. Type of data set: cell-based. The method, boiled down:
as §2

Data set [6] deals with T2, Bile acid receptor (Homo sapiens, UniProt Q96RI1).
T2 sequence (Q96RI1 whole entry): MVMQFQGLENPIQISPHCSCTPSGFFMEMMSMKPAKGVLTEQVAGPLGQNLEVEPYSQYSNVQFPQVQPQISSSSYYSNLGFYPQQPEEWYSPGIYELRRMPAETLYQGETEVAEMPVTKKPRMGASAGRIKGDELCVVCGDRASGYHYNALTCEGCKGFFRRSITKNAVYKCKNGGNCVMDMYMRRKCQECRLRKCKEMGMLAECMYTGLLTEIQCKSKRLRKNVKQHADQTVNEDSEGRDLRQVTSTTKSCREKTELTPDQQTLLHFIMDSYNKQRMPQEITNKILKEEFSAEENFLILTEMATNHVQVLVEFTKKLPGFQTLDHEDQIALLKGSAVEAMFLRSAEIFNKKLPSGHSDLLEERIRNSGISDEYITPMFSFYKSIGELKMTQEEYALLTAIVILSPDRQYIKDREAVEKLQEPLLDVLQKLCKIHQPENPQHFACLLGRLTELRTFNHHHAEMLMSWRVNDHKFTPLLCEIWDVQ
The data set can be described thus: Transactivation of FXR in human HepG2 cells assessed as CYP7A1 mRNA expression at 1 uM after 8 to 16 hrs by SYBR green based qRT-PCR analysis relative to DMSO control. It counts as ADME, cell-based. An outline of the steps:
(§3)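 HepG2 cells incubated with test compound (0.1 and 1 μM) or 0.1% DMSO for 8 or 16 h, washed in cold PBS, RNA extracted; target mRNA by SYBR Green qRT-PCR, duplicate samples, ≥4 independent experiments; comparative ΔΔCt with GAPDH reference, vehicle set as 100%.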
(In general: Quantitative PCR measures a nucleic acid by following its amplification.)

Data set [7] can be described thus: Tmax in C57BL/6JRj mouse at 10 mg/kg, po measured up to 480 mins post dose by LC-MS analysis. It counts as ADME, organism-based. As to conditions: in vivo. The method, boiled down:
as §1

Data set [8] concerns MDM. Briefly: Effect on IL-10 levels in LPS-stimulated primary human MDM at 0.01 uM after 16 hrs by cytometric bead array method. Type of data set: functional, cell-based. An outline of the steps: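 Blood monocytes isolated by dextran sedimentation and Nycoprep gradient, adherence-selected 1 h, differentiated with GM-CSF 10 ng/mL for 7 days plus IFNγ 10 ng/mL for last 48 h. Stimulated with LPS 100 ng/mL plus compound for 16 h; supernatant IL-10 and IL-12p70 measured by cytometric bead array flow cytometry.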

Data set [9] deals with T3, Bile acid receptor (Homo sapiens) (UniProt Q96RI1).
T3 sequence (whole entry): T2 sequence (Q96RI1 whole entry)
Briefly: Transactivation of FXR in human HepG2 cells assessed as BSEP mRNA expression at 1 uM after 8 to 16 hrs by SYBR green based qRT-PCR analysis relative to DMSO control. It counts as cell-based. An outline of the steps: as §3

Retinoic acid receptor gamma (Homo sapiens), sequence (P13631 whole entry, the tested form may be a part): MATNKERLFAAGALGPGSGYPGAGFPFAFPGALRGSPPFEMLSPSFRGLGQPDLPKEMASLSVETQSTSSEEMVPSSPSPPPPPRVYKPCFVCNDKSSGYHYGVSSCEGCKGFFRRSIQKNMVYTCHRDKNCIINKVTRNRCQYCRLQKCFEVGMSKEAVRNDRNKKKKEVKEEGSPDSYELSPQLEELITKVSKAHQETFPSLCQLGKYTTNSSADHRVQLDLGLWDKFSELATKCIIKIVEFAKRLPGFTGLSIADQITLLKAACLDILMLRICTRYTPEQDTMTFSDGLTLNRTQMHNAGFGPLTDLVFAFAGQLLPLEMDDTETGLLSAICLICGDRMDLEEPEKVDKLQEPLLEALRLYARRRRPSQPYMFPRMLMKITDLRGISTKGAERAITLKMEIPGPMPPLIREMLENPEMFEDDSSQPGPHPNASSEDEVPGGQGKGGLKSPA

The term half-life denotes how long it takes for the measured level to halve. Low values mean fast loss, high ones slow loss. Broadly, the Tmax is the time from dosing to the highest level. Turning to `CC(C)(C)c1ccc(C(=O)NCc2ccc(NS(C)(=O)=O)cc2Cl)cc1`, the inhibition result in [1] is “Active”. For the same molecule, the figures for the Activity entry in data set [2], in [6] and in [9] were “Non-Toxic”, 52% and 222%, respectively. The half-life in data set [3] was 42 min. Further, the outcome in data set [4], in data set [5] and in data set [8] was inactive. Moreover, the Tmax in data set [7] worked out at 30 min.

Values taken from ChEMBL document CHEMBL4017509, “A Dual Modulator of Farnesoid X Receptor and Soluble Epoxide Hydrolase To Counter Nonalcoholic Steatohepatitis” (J Med Chem, 2017).
